Activity calls are given as the source filed them. The rule behind the calls is not given here.
Experiments:
Cavia porcellus [1] = assay: Bronchodilatory activity in iv dosed Hartley guinea pig assessed as inhibition of histamine-induced constriction compound of total 3 to 4 doses at 15 mins interval starting first dose 2 mins post challenge; type: functional
Procedure, shortened: (§1)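 Ventilated, curarized guinea pigs received repeated 12-s IV spasmogen injections every 5 min, tuned to a 20-50 cm water rise in tracheal pressure. Three or four logarithmically spaced IV doses were given over 1 min, at 15-min intervals, with at least four animals per spasmogen. ED50 is the dose giving -50% spasm variation, taken from a semilog regression. When -50% was not reached, ED50 is reported as greater than the top dose.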

Cavia porcellus [2] = assay: Bronchodilatory activity in iv dosed Hartley guinea pig assessed as inhibition of serotonin-induced constriction compound of total 3 to 4 doses at 15 mins interval starting first dose 2 mins post challenge; type: functional; procedure, shortened: as §1
Cavia porcellus [3] = assay: Bronchodilatory activity in iv dosed Hartley guinea pig assessed as inhibition of acetylcholine-induced constriction compound of total 3 to 4 doses at 15 mins interval starting first dose 2 mins post challenge; type: functional; procedure, shortened: as §1
Cavia porcellus [4] = assay: Bronchodilatory activity in iv dosed Hartley guinea pig assessed as inhibition of acetylcholine-induced constriction at 3.2 mg/kg, iv of total 3 to 4 doses at 15 mins interval starting 2 mins post challenge; type: functional
Procedure, shortened: (§2)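 Artificially ventilated, curarized guinea pigs. Spasmogen was given IV in 12-s injections every 5 min, adjusted to raise tracheal pressure by 20-50 cm water. After three similar control spasms, drug was infused IV over 1 min. Sodium salts were given in water and esters in 10% aqueous ethanol. Read-out was % variation of spasm amplitude versus control, in at least four animals per spasmogen.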

Cavia porcellus [5] = assay: Bronchodilatory activity in iv dosed Hartley guinea pig assessed as inhibition of histamine-induced constriction at 3.2 mg/kg, iv of total 3 to 4 doses at 15 mins interval starting 2 mins post challenge; type: functional; procedure, shortened: as §2
Cavia porcellus [6] = assay: Bronchodilatory activity in iv dosed Hartley guinea pig assessed as inhibition of serotonin-induced constriction at 3.2 mg/kg, iv of total 3 to 4 doses at 15 mins interval starting 2 mins post challenge; type: functional; procedure, shortened: as §2
Canis familiaris = assay: Bronchodilatory activity in anesthetized dog assessed as inhibition of pilocarpine-induced bronchospasms compound administered through aerosol 15 mins post challenge measured up to 1 hr; type: functional, organism-based; conditions: Canis lupus familiaris
[7] = Cavia porcellus, Hartley, iv, read-out: ED50

Row | Structure (SMILES) | ED50 (Cavia porcellus [1]; [7]) | ED50 (Cavia porcellus [2]) | inhibition in vivo at 3.2 mg/kg (Cavia porcellus [4]) | inhibition in vivo at 3.2 mg/kg (Cavia porcellus [5]) | inhibition in vivo at 3.2 mg/kg (Cavia porcellus [6]) | further results
1 | CCCCC1([C@H](O)/C=C/C2CCC(=O)[C@@H]2CCCCCCC(=O)OCC)CCC1 (mixture of isomers) | 15.1 µg/kg | 409 µg/kg | – | – | – | –
2 | CCCCC1([C@@H](O)/C=C/C2CCC(=O)[C@@H]2CCCCCCC(=O)OCC)CCC1 (mixture of isomers) | 32 µg/kg | – | – | – | – | ED50 (Cavia porcellus [3]; [7]): 2.06 µg/kg
3 | CCCCC1([C@H](O)/C=C/C2CCC(=O)[C@@H]2CCCCCCC(=O)O)CCC1 (mixture of isomers) | 2.4 µg/kg | – | – | – | – | ED50 (Cavia porcellus [3]; Cavia porcellus, Hartley, iv): 47.8 µg/kg
4 | CCCCC1([C@@H](O)/C=C/C2CCC(=O)[C@@H]2CCCCCCC(=O)O)CCC1 (mixture of isomers) | 13.9 µg/kg | 20.3 µg/kg | < 50% | – | – | –
5 | CCCCC1([C@H](O)/C=C/C2CCC(=O)[C@@H]2C/C=C\CCCC(=O)O)CCC1 (mixture of isomers) | 2.2 µg/kg | 7.67 µg/kg | – | – | – | ED50 (Cavia porcellus [3]; [7]): 24.2 µg/kg
6 | CCCCC1([C@@H](O)/C=C/C2CCC(=O)[C@@H]2C/C=C\CCCC(=O)O)CCC1 (mixture of isomers) | – | – | < 50% | < 50% | – | –
7 | CCCCC1([C@H](O)/C=C/C2CCC(=O)[C@@H]2CCCCCC(=O)OCC)CCC1 (mixture of isomers) | – | – | < 50% | < 50% | < 50% | –
8 | CCCCC1([C@H](O)/C=C/C2CCC(=O)[C@@H]2C/C=C\CCCC(=O)OCC)CCC1 (mixture of isomers) | 221 µg/kg | 135 µg/kg | – | – | – | –
9 | CCCCC1([C@@H](O)/C=C/C2CCC(=O)[C@@H]2C/C=C\CCCC(=O)OCC)CCC1 (mixture of isomers) | – | – | < 50% | < 50% | < 50% | –
10 | CCCCC1([C@H](O)/C=C/C2CCC(=O)[C@@H]2CCCCCC(=O)O)CCC1 (mixture of isomers) | 32 µg/kg | 32 µg/kg | – | – | – | ED50 (Cavia porcellus [3]; [7]): 320 µg/kg
11 | CCCCC1([C@H](O)/C=C/C2CCC(=O)[C@@H]2CCCCCCCC(=O)OCC)CCC1 (mixture of isomers) | – | – | < 50% | < 50% | < 50% | –
12 | CCCCC1([C@@H](O)/C=C/C2CCC(=O)[C@@H]2CCCCCCCC(=O)OCC)CCC1 (mixture of isomers) | – | – | < 50% | < 50% | < 50% | –
13 | CCCCC1([C@H](O)/C=C/C2CCC(=O)[C@@H]2CCCCCCCC(=O)O)CCC1 (mixture of isomers) | – | – | < 50% | < 50% | < 50% | –
14 | CCCCC1([C@@H](O)/C=C/C2CCC(=O)[C@@H]2CCCCCCCC(=O)O)CCC1 (mixture of isomers) | – | – | < 50% | < 50% | < 50% | –
15 | CCCCC1([C@H](O)/C=C/C2CCC(=O)[C@@H]2CCCCCCCCC(=O)OCC)CCC1 (mixture of isomers) | 6210 µg/kg | 4380 µg/kg | < 50% | – | – | –
16 | CCCCC1([C@@H](O)/C=C/C2CCC(=O)[C@@H]2CCCCCCCCC(=O)OCC)CCC1 (mixture of isomers) | – | – | < 50% | < 50% | < 50% | –
17 | CCCCC1([C@H](O)/C=C/C2CCC(=O)[C@@H]2CCCCCCCCC(=O)O)CCC1 (mixture of isomers) | – | – | < 50% | < 50% | < 50% | –

Row | Structure (SMILES) | ED50 (Cavia porcellus [1]; [7]) | ED50 (Cavia porcellus [2]) | inhibition in vivo at 3.2 mg/kg (Cavia porcellus [4]) | inhibition in vivo at 3.2 mg/kg (Cavia porcellus [5]) | inhibition in vivo at 3.2 mg/kg (Cavia porcellus [6]) | further results
18 | CCCCC1([C@@H](O)/C=C/C2CCC(=O)[C@@H]2CCCCCCCCC(=O)O)CCC1 (mixture of isomers) | – | – | < 50% | < 50% | < 50% | –
19 | CCCCC1([C@H](O)/C=C/C2CCC(=O)[C@@H]2CCCCC(C)(C)CC(=O)OCC)CCC1 (mixture of isomers) | – | – | < 50% | < 50% | < 50% | –
20 | CCCCC1([C@@H](O)/C=C/C2CCC(=O)[C@@H]2CCCCC(C)(C)CC(=O)OCC)CCC1 (mixture of isomers) | – | – | < 50% | < 50% | < 50% | –
21 | CCCCC1([C@H](O)/C=C/C2CCC(=O)[C@@H]2CCCCC(C)(C)CC(=O)O)CCC1 (mixture of isomers) | – | – | < 50% | < 50% | < 50% | –
22 | CCCCC1([C@@H](O)/C=C/C2CCC(=O)[C@@H]2CCCCC(C)(C)CC(=O)O)CCC1 (mixture of isomers) | – | – | < 50% | < 50% | < 50% | –
23 | CCCCC1([C@H](O)/C=C/C2CCC(=O)[C@@H]2CCCCSCC(=O)OCC)CCC1 (mixture of isomers) | 30 µg/kg | 300 µg/kg | – | – | – | ED50 (Cavia porcellus [3]; [7]): 909 µg/kg
24 | CCCCC1([C@@H](O)/C=C/C2CCC(=O)[C@@H]2CCCCSCC(=O)OCC)CCC1 (mixture of isomers) | > 672 µg/kg | – | < 50% | – | < 50% | –
25 | CCCCC1([C@H](O)/C=C/C2CCC(=O)[C@@H]2CCCCSCC(=O)O)CCC1 (mixture of isomers) | 91.2 µg/kg | 171 µg/kg | < 50% | – | – | –
26 | CCCCC1([C@@H](O)/C=C/C2CCC(=O)[C@@H]2CCCCSCC(=O)O)CCC1 (mixture of isomers) | 606 µg/kg | – | < 50% | – | < 50% | –
27 | CCCCC1([C@H](O)/C=C/C2[C@H](O)CC(=O)[C@@H]2CCCCCCC(=O)O)CCC1 (mixture of isomers) | – | 1.26 µg/kg | – | – | – | inhibition (Canis familiaris): Active; ED50 (Cavia porcellus [1]): 0.555 µg/kg; ED50 (Cavia porcellus [3]; [7]): 1.45 µg/kg
28 | CCCCC1([C@@H](O)/C=C/C2[C@H](O)CC(=O)[C@@H]2CCCCCCC(=O)O)CCC1 (mixture of isomers) | 17 µg/kg | 43.9 µg/kg | – | – | – | inhibition (Canis familiaris): Active; ED50 (Cavia porcellus [3]; [7]): 30 µg/kg
29 | CCCCC1([C@H](O)/C=C/C2[C@H](O)CC(=O)[C@@H]2C/C=C\CCCC(=O)O)CCC1 (mixture of isomers) | 1.54 µg/kg | 2.51 µg/kg | – | – | – | ED50 (Cavia porcellus [3]; [7]): 1.06 µg/kg
30 | CCCCC1([C@@H](O)/C=C/C2[C@H](O)CC(=O)[C@@H]2C/C=C\CCCC(=O)O)CCC1 (mixture of isomers) | 48.4 µg/kg | 305 µg/kg | – | – | – | ED50 (Cavia porcellus [3]; [7]): 32 µg/kg
31 | CCCC1([C@H](O)/C=C/C2[C@H](O)CC(=O)[C@@H]2C/C=C\CCCC(=O)O)CCC1 (mixture of isomers) | – | 3 µg/kg | – | – | – | ED50 (Cavia porcellus [1]): 0.0979 µg/kg; ED50 (Cavia porcellus [3]; [7]): 3 µg/kg
32 | CCCC1([C@@H](O)/C=C/C2[C@H](O)CC(=O)[C@@H]2C/C=C\CCCC(=O)O)CCC1 (mixture of isomers) | 46.7 µg/kg | 265 µg/kg | < 50% | – | – | –
33 | CCCCC[C@H](O)/C=C/[C@H]1[C@H](O)CC(=O)[C@@H]1CCCCCCC(=O)O [ALPROSTADIL] | 0.7 µg/kg | 1.07 µg/kg | – | – | – | inhibition (Canis familiaris): Active; ED50 (Cavia porcellus [3]): 3.3 µg/kg

— ChEMBL document CHEMBL3244318, “Prostaglandins and congeners. 14. Synthesis and bronchodilator activity of dl-16,16-trimethyleneprostaglandins” (1977)
